Data taken from the EternaBench riboswitch data.

Tested on: MS2 coat protein
Assay: apparent Kd, MS2 coat protein; higher = weaker binding; RNA-MaP array; FMN 200 µM where present
How it was run: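 The apparent Kd comes from binding curves fitted cluster by cluster, filtered, and summarised as a median. Those curves followed SNAP-549-labelled MS2 coat protein from 0.7 or 1.5 nM, doubling to 3 µM, on Illumina sequencing-chip clusters where stalled E. coli RNA polymerase had transcribed the designs, without and then with constant ligand. The buffer was 100 mM Tris-HCl pH 7.5, 80 mM KCl, 4 mM MgCl2, BSA, DTT, yeast tRNA and Tween-20, and green signal was normalised to red-channel RNA signal and control-cluster median Fmax.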

[1] = designed as: ON switch for flavin mononucleotide, no ligand
[2] = ligand present: flavin mononucleotide, designed as: ON switch for flavin mononucleotide
[3] = designed as: OFF switch for flavin mononucleotide, no ligand
[4] = ligand present: flavin mononucleotide, designed as: OFF switch for flavin mononucleotide

UCAGUCAUGUAAGGAUAUGCAGCCGUUUCGGCUGCAGAAGGUACUAUAAUUACAUGAGGAUCACCCAUGUUAUAAAAUUUAUAU
apparent Kd [1]: 52.5 nM | apparent Kd [2]: 19.9 nM

UCAUAACAUGAGGAUCACCCAUGUGAGGAUAUGAUACUAUGUACUUCGGUACAUAGUAUCAGAAGGCACAUACU
apparent Kd [3]: 85 nM | apparent Kd [4]: 316 nM

UCAUAUUUACAAGGAUAUCAAUUAUUUAUACAUCCUACAUGAGGAUCACCCAUGUUUUUAUAUUUUGAGAAGGUGUAAUGUCGG
apparent Kd [1]: 44.4 nM | apparent Kd [2]: 40.4 nM

UCAUCGGCAGGAUAUACGAAAGGAGAACUUCUGCGCAAGAUACAUGAGGAUCACCCAUGUAGAAGGGUCGUAUG
apparent Kd [3]: 27.8 nM | apparent Kd [4]: 88.7 nM

UCAUGGAAGCAGGAUAUGCUUGUUUAAUUGUUUGCAGAAGGGCUAACAUGAGGAUCACCCAUGUAAGAGGUCUA
apparent Kd [3]: 45.8 nM | apparent Kd [4]: 34.1 nM

UCAUUAUAAAUCCAUCAUAACUACAUGAGGAUCACCCAUGUGCAGGAUAUCGAUGGUUUAACUAUCGAGAAGGGCAUUUACAGA
apparent Kd [3]: 47.8 nM | apparent Kd [4]: 146 nM

UCAUUGUAAGGAUAUAAAAGCUCGCGGAAUUGCACGGGUUGUUAGAAGGUACAUGAGGAUCACCCAUGUUCCUA
apparent Kd [3]: 17.1 nM | apparent Kd [4]: 22.1 nM

UCAUUUCAGUAAGGAUAUUAAAACAUGACGAUACAUGAGGAUCACCCAUGUUAAGAAGGUACUAAUACAAAUAAUGCAUUGUUC
apparent Kd [3]: 14.7 nM | apparent Kd [4]: 15.5 nM

UCCAAACAUGAGGAUCACCCAUGUGAGGAUAUGAUACUAUGUACUUCGGUACAUAGUAUCAGAAGGCACAUCCA
apparent Kd [3]: 13.6 nM | apparent Kd [4]: 22.2 nM

UCCACUACUGAGAAGGGAUACAUAUGGUUCUAGUCAGGAUAUCGAUACAGUGCAGCAUGAGGACAUGAGGAUCACCCAUGUAUU
apparent Kd [1]: 54.6 nM | apparent Kd [2]: 36.2 nM

UCCGAACAUGAGGAUCACCCAUGUGAGGAUAUAGACGUGAAUUAAACACGUAACAAAACUAGAAGGCACUGGGC
apparent Kd [3]: 14.7 nM | apparent Kd [4]: 13.2 nM

UCCGCGCGCGUAGGAUAUACAUGAGGAUCACCCAUGUACCCAGAUGGCUUCCUGAAUCUUGCAAUGUAGAAGGACGCCCGUGGG
apparent Kd [3]: 37.9 nM | apparent Kd [4]: 42.5 nM

UCCGCGGACAUAGGAUAUACUGCGAAAUUUCUAGUAGAAGGGUGACCGCACGUGCGAACUGUACAUGAGGAUCACCCAUGUACU
apparent Kd [1]: 21.4 nM | apparent Kd [2]: 23.1 nM

UCCGUGGCAUCUCGCGCAUGUCUACAUGAGGAUCACCCAUGUCAGGAUAUACGGAAUGUCGUUCCGUAGAAGGGACAAGGGCUG
apparent Kd [3]: 243 nM | apparent Kd [4]: 116 nM

UCCUCACAUGAGGAUCACCCAUGUCAGGAUAUACCCAAAGCUGCGAAAAUAUCCAGCUGUAGAAGGGACAGGCU
apparent Kd [3]: 18.3 nM | apparent Kd [4]: 20.1 nM

UCCUGGCGAGGAUAUACAAUGUUUUUCGCGUGUAGUUGGAAACAUGAGGAUCACCCAUGUAGAAGGUGCUACUG
apparent Kd [3]: 32.6 nM | apparent Kd [4]: 25.6 nM

UCCUUCUGUUGAGGAUAUGUAAGACAGCGGCUGCUAUUGCGGCACGCUGAUACAGAAGGCAACAUGAGGAUCACCCAUGUUCAA
apparent Kd [3]: 26.4 nM | apparent Kd [4]: 205 nM

UCCUUGGAAGGAUAUCGAUAGGCUUACAUGAGGAUCACCCAUGUUGGGAUGUCUUUCUGUCGAGAAGGUUCGUUUU
apparent Kd [3]: 19.7 nM | apparent Kd [4]: 21.4 nM

UCCUUGUCCUGAGGAUAUCCGUAGUGACCGAAAGGAGAAGGCAGGACAUGAGGAUCACCCAUGUACCCAGAAAACGUGCAGAGU
apparent Kd [3]: 48.1 nM | apparent Kd [4]: 525 nM

UCGACUAGCGCCAGUCGAACAUGAGGAUCACCCAUGUACUCCAGAAGGCCGCCCAAGAACGGAGUGGAGGAUAUGGAGGUUCUC
apparent Kd [1]: 42.9 nM | apparent Kd [2]: 30.4 nM

UCGAGGUCAGGAUAUACAUGAGGAUCACCCAUGUUGAGAUAAGGUAGGAAAAGAGUAGGUAGAAGGGACGAGAG
apparent Kd [3]: 27.6 nM | apparent Kd [4]: 30.9 nM

UCGAUGCUAGGAUAUACUAAUACAACUACUGAAGUGUCUUCACAUGAGGAUCACCCAUGUAGAAGGAGCAUAUA
apparent Kd [3]: 59.5 nM | apparent Kd [4]: 46.8 nM

UCGCGAUGAGGAUAUACAUAGAAAUAGAUUCAUGUAAAACUACAUGAGGAUCACCCAUGUAGAAGGCAUUGCGU
apparent Kd [3]: 23 nM | apparent Kd [4]: 128 nM

UCGCUCCGUGUAGGAUAUCGUUGUAUUCUGCGGCGAGAAGGACAUGAGGAUCACCCAUGUAUGUUAUUAUCACGCGUGGCGCAA
apparent Kd [3]: 21 nM | apparent Kd [4]: 18.9 nM

UCGCUGCGAGGAUAUACAUGAGGAUCACCCAUGUACGGGUCCGGGUCUUCGUCCAUUAGUAGAAGGCGCAGUGA
apparent Kd [3]: 52.8 nM | apparent Kd [4]: 325 nM

UCGCUGCGAGGAUAUACAUGAGGAUCACCCAUGUACGGGUCCGGGUCUUCGUCCAUUGGUAGAAGGCGCAGUGA
apparent Kd [3]: 23.1 nM | apparent Kd [4]: 204 nM

UCGCUGCGAGGAUAUACAUGAGGAUCACCCAUGUGCGGGUCCGGGUCUUCGUCCAUUGGUAGAAGGCGCAGUGA
apparent Kd [3]: 45.3 nM | apparent Kd [4]: 554 nM

UCGGAGAAAGGAUAUACACCAAGGGUAUAGUAGGAUCCUGGACAUGAGGAUCACCCAUGUAGAAGGUUCACUGC
apparent Kd [3]: 60.1 nM | apparent Kd [4]: 31.1 nM

UCGGCCCAAGCACAUGAGGAUCACCCAUGUACCACGGCCACCAGAAGGGCAGGGAAGAGGGAUCUGCAGGAUAUGGGCACUAGC
apparent Kd [1]: 14.4 nM | apparent Kd [2]: 9.6 nM

UCGGCCGCUGGGUUGUACGAUGACAGAAGGGCACACCGGGUGCCGCACAUGAGGAUCACCCAUGUGCAGGAUAUGUCAUCCUGA
apparent Kd [3]: 11.1 nM | apparent Kd [4]: 8.25 nM

UCGGCGCGAGGAUAUACGUUUGCGCGUUUUCGUUUGCGCGUACAUGAGGAUCACCCAUGUAGAAGGCGCGCCGC
apparent Kd [3]: 15.1 nM | apparent Kd [4]: 29.9 nM

UCGGCGCGAGGAUAUACGUUUGCUUUUUAGGAUCGUGGCGUACAUGAGGAUCACCCAUGUAGAAGGCGCGCCGC
apparent Kd [3]: 13.8 nM | apparent Kd [4]: 20.3 nM

UCGGCGCGAGGAUAUGCGGUUUGUGCUUUGGGCCCUGGCGUACAUGAGGAUCACCCAUGUAGAAGGCGCGCCGC
apparent Kd [3]: 19.5 nM | apparent Kd [4]: 19.6 nM

UCGGGCGUAGGAUAUGCUAUCACGGACAUGAGGAUCACCCAUGUCAGAUGUCCGGGCGAGGCAGAAGGGCGGUUUU
apparent Kd [3]: 74.1 nM | apparent Kd [4]: 120 nM

UCGGUGCGAGGAUAUACGUUUGCGCGUUUUCGUUUGCGCGUACAUGAGGAUCACCCAUGUAGAAGGCGCGCGGC
apparent Kd [3]: 12.4 nM | apparent Kd [4]: 13.7 nM

UCGUACUUUCGAGGAUAUCGGUGAUAUAUAUUACGAGAAGGCGAUUGUUUGUUUUACGUCUUAGACAUGAGGAUCACCCAUGUA
apparent Kd [1]: 40.4 nM | apparent Kd [2]: 30.5 nM

UCGUCGCUAGGAGGAUAUACAUGAUCUCACACAUGUACCGCUCACGCCACAUGAGGAUCACCCAUGUAGAAGGCCUAGAGAGGU
apparent Kd [3]: 26.5 nM | apparent Kd [4]: 56.4 nM

UCGUGAGGGACAGGAUAUGGACAUGAGGAUCACCCAUGUACAUGGGAAUAUAUACUGAAUUUAUACUAGAAGGGUUACAUAAAU
apparent Kd [3]: 21.6 nM | apparent Kd [4]: 16.1 nM

UCGUGCCGGGUUGCGAGCGACCCACAUGAGGAUCACCCAUGUAGAAGGACCAGCGUCGGCCCUUGGUAGGAUAUACAUGAACUC
apparent Kd [3]: 113 nM | apparent Kd [4]: 152 nM

UCUACUUUACAUGAUUCAUCAACACAGGAUAUACCCGCAACAUGAGGAUCACCCAUGUAGGCCCGGUAGAAGGGUGCUUGGGAA
apparent Kd [1]: 10.8 nM | apparent Kd [2]: 6.43 nM

UCUCACUCAGGAUAUGAUGCGCAUGACAUGAGGAUCACCCAUGUGUGCAUGCCCUUUGCUUCAGAAGGGAGUGAGA
apparent Kd [3]: 19 nM | apparent Kd [4]: 21.6 nM

UCUCAGUCAGGAUAUCGUUAAUUUAAUUGUUUGUAUUAGUUCGAGAAGGGACAUGAGGAUCACCCAUGUACUCA
apparent Kd [3]: 34 nM | apparent Kd [4]: 94.6 nM

UCUCGUGUUCAGAAGGGCAAUCAACGAACAUGAGGAUCACCCAUGUUCUGCAGGAUAUGAACGGGUGGGAGCCCUGCGAAGGGA
apparent Kd [1]: 167 nM | apparent Kd [2]: 25.5 nM

UCUGGUCGAGGAUAUACGUGACGUGCUUCGGCACGAGGUCUACAUGAGGAUCACCCAUGUAGAAGGCGACCAGA
apparent Kd [3]: 17.1 nM | apparent Kd [4]: 48 nM

UCUGGUCGAGGAUAUGCGUAAUGUGUUACGGCACGAGGUCUACAUGAGGAUCACCCAUGUAGAAGGCGAUCAGA
apparent Kd [3]: 13.9 nM | apparent Kd [4]: 12.7 nM

UCUGUAGGAAUACAGACGAAGUGGCCAGAAGGUGAAUGCCACAUGAGGAUCACCCAUGUUUCGAUCAAGGAUAUGGUUUCUCAC
apparent Kd [1]: 312 nM | apparent Kd [2]: 79.8 nM

UCUUUACUGGUCAGGAUAUACAUUCGCUACUCUUUGUAGAAGGGACAUGAGGAUCACCCAUGUACUUUACAUUC
apparent Kd [3]: 17.9 nM | apparent Kd [4]: 18 nM

UGAAAUCAUGUAGGAUAUGCAUGGCGAAGCUGCGCAGAAGGACAUGAGGAUCACCCAUGUUAUAGCUACCCAGUUCGGUGGCAA
apparent Kd [3]: 37.3 nM | apparent Kd [4]: 171 nM

UGACCCAUGACAUGAGAUGACAUGAGGAUCACCCAUGUGUACAAGGAUAUGUUGGUCAAAGGUCGGCAGAAGGUGUAAUGGGAU
apparent Kd [3]: 59.8 nM | apparent Kd [4]: 146 nM

UGACGGAGCUGAGGAUAUUACAUGAGGAUCACCCAUGUAAGUCUCCAGGAAACUGGAGACAAAUGUAAGAAGGCAGCUCCGUCA
apparent Kd [3]: 18.7 nM | apparent Kd [4]: 27.9 nM

UGAGACCUCACAGGAUAUGCUGGACUUUGUCCAGCAGAAGGGUGAAAACAUGAGGAUCACCCAUGUAUGGUCUCCAAAUUUAAA
apparent Kd [1]: 187 nM | apparent Kd [2]: 13.6 nM

UGAGCAUGAGGAUAUACAUGACGUGCCGUAGCACGAGGUCUACAUGAGGAUCACCCAUGUAGAAGGCAUGUUCU
apparent Kd [3]: 23 nM | apparent Kd [4]: 87.4 nM

UGAGCCUCGUGAGGAUAUACAUGAGGAUCACCCAUGUAAUAGGAUGAACGGAGGAAACUCCGAAUGUAGAAGGCACGAGGCUCA
apparent Kd [3]: 77.7 nM | apparent Kd [4]: 664 nM

UGAGCGACCACAGGAUAUGCUUGAGAAGACCGAGCAGAAGGGUGGAAGAGCGUGCAGUGACAUGAGGAUCACCCAUGUGGUUGG
apparent Kd [1]: 173 nM | apparent Kd [2]: 170 nM

UGAUACUAAGAGAAGGUACAAACUACAUAUUACAUACAUGAGGAUCACCCAUGUUGGUGAAUAAGUAAGGAUAUUUUACUAUAU
apparent Kd [3]: 15.4 nM | apparent Kd [4]: 12.4 nM

UGAUAGGACAGAGGAUAUACGGAUAGGAUCUACUAUCUUCUUCAAAUAACAUGAGGAUCACCCAUGUAGAAGGCUGUCCUAUCU
apparent Kd [3]: 15 nM | apparent Kd [4]: 33 nM
